SMILES strings stand for the structures. Converted amounts (≈) assume the structure as drawn.

In one experiment the test system is Staphylococcus aureus. The experiment is described as follows: Minimum inhibitory concentration measured against Staphylococcus aureus. Type of experiment: functional.
The species entered for another experiment is Rattus norvegicus. The experiment is described as follows: Inhibition of mitochondrial protein synthesis (MPS) in rat heart mitochondria. Type of experiment: functional. The method in brief:
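Rat heart mitochondria were incubated at 1 mg/mL protein (Bradford) in buffer with translation components (ADP, amino acids). Incorporation of S35 methionine was followed for 1 h at 30 °C, then quenched with cold 5% TCA/5 mM methionine. Triplicate aliquots were filtered, washed and counted. Compounds were tested at 6–7 concentrations, ≤1% organic. IC50 came from the linear portion of the percent-of-control curve, as the mean of ≥2 experiments.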

Experiment [1] concerns Staphylococcus epidermidis. The experiment is described as follows: Minimum inhibitory concentration measured against Staphylococcus epidermidis. Type of experiment: functional.
The next experiment deals with Moraxella catarrhalis. In words: Minimum inhibitory concentration measured against Moraxella catarrhalis. It is filed as functional.
The subject of the next experiment is Enterococcus faecium. The experiment is described as follows: Minimum inhibitory concentration measured against Enterococcus faecium. Type of experiment: functional.
In experiment [2] the target is T1, Amine oxidase [flavin-containing] B (Rattus norvegicus, UniProt P19643).
T1 sequence (P19643 whole entry): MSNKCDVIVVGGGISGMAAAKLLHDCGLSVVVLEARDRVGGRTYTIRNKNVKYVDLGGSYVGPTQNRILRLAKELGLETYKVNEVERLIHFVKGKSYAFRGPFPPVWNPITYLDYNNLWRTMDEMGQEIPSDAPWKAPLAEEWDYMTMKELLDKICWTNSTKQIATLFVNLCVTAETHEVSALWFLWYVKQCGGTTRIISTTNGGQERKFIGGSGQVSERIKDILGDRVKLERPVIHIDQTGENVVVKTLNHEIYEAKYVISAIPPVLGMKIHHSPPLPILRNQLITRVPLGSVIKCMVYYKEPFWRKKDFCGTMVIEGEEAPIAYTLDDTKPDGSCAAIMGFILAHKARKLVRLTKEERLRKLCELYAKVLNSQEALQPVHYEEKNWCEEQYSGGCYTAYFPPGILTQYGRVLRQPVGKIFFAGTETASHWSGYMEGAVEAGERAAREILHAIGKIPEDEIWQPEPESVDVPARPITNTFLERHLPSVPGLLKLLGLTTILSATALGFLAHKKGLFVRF
The experiment is described as follows: Inhibition of Monoamine oxidase B in rat primary hepatocytes. Type of experiment: cell-based, Hepatocyte.

The test system of the next experiment is Streptococcus pneumoniae. In words: Minimum inhibitory concentration measured against Streptococcus pneumoniae. It is filed as functional.
In experiment [3] the target is T1, Amine oxidase [flavin-containing] B. In words: Compound was evaluated for inhibition of Mono aminoxidase B in rat primary hepatocytes. Type of experiment: cell-based, Hepatocyte.

By MIC is commonly meant the least concentration at which growth counts as inhibited. High values mean weaker potency, low ones greater potency. What is called IC50 is the concentration needed to halve the response being measured. The low end stands for greater potency in that assay, the high end for weaker potency in that assay. For `CC(=O)NC[C@H]1CN(c2ccc(/C=C(\F)c3cccc(C=O)c3)c(F)c2)C(=O)O1`, the MIC in the experiment on Staphylococcus aureus is 1 µg/mL (≈ 2.5 µM); in experiment [1] it was 0.5 µg/mL (≈ 1.25 µM); against Moraxella catarrhalis, 64 µg/mL (≈ 160 µM); against Enterococcus faecium, 1 µg/mL (≈ 2.5 µM); in the experiment on Streptococcus pneumoniae, 4 µg/mL (≈ 9.99 µM). In addition, the figures for the IC50 (in the experiment filed under Rattus norvegicus; in experiment [2]) were 9.9 µM and > 300 µM, respectively.
Regarding `CC(=O)NC[C@H]1CN(c2ccc(/C=C(\Br)c3cccc(CO)c3)c(F)c2)C(=O)O1`, the MIC against Staphylococcus aureus worked out at 2 µg/mL (≈ 4.32 µM); in experiment [1], 1 µg/mL (≈ 2.16 µM); against Moraxella catarrhalis, 4 µg/mL (≈ 8.63 µM); with Enterococcus faecium, 0.5 µg/mL (≈ 1.08 µM); against Streptococcus pneumoniae, 1 µg/mL (≈ 2.16 µM). The IC50 in the experiment listed under Rattus norvegicus is 8 µM; in experiment [2], > 150 µM.
Turning to `CC(=O)NC[C@H]1CN(c2ccc(/C=C(\Br)c3ccc(C#N)cc3)c(F)c2)C(=O)O1`, the MIC was 4 µg/mL (≈ 8.73 µM) with Staphylococcus aureus; 1 µg/mL (≈ 2.18 µM) in experiment [1]; > 128 µg/mL in the experiment with Moraxella catarrhalis; 2 µg/mL (≈ 4.36 µM) against Enterococcus faecium; 0.5 µg/mL (≈ 1.09 µM) against Streptococcus pneumoniae. Besides, the IC50 was 76 µM in the experiment listed under Rattus norvegicus and > 150 µM in experiment [2].
As for `CC(=O)NC[C@H]1CN(c2ccc(/C=C(\Br)c3cncc(C#N)c3)c(F)c2)C(=O)O1`, the MIC is 1 µg/mL (≈ 2.18 µM) in the experiment with Staphylococcus aureus; 0.25 µg/mL (≈ 0.544 µM) in experiment [1]; 2 µg/mL (≈ 4.35 µM) against Moraxella catarrhalis; < 0.125 µg/mL against Enterococcus faecium; ≤ 0.125 µg/mL with Streptococcus pneumoniae. Also, the IC50 in the experiment filed under Rattus norvegicus was 1.3 µM; in experiment [2], > 300 µM.
With `CC(=O)NC[C@H]1CN(c2ccc(/C=C(\F)c3nnn(C)n3)c(F)c2)C(=O)O1`, the MIC was determined as 8 µg/mL (≈ 21.1 µM) against Staphylococcus aureus; 1 µg/mL (≈ 2.64 µM) in experiment [1]; 32 µg/mL (≈ 84.6 µM) against Moraxella catarrhalis; 4 µg/mL (≈ 10.6 µM) with Enterococcus faecium; 2 µg/mL (≈ 5.29 µM) in the experiment on Streptococcus pneumoniae. Besides, the IC50 is 4.9 µM in the experiment filed under Rattus norvegicus and > 300 µM in experiment [2].
For the compound `CC(=O)NC[C@H]1CN(c2ccc(/C=C/c3cccnc3)c(F)c2)C(=O)O1`, the MIC in the experiment with Staphylococcus aureus was determined as 4 µg/mL (≈ 11.3 µM); in experiment [1], 2 µg/mL (≈ 5.63 µM); against Moraxella catarrhalis, 16 µg/mL (≈ 45 µM); in the experiment with Enterococcus faecium, 2 µg/mL (≈ 5.63 µM); against Streptococcus pneumoniae it was 16 µg/mL (≈ 45 µM). The IC50 amounted to 7.8 µM in the experiment filed under Rattus norvegicus and 59 µM in experiment [2].
Consider `CC(=O)NC[C@H]1CN(c2ccc(/C=C(\F)c3cccnc3)c(F)c2)C(=O)O1`, for which the MIC in the experiment on Staphylococcus aureus came to 4 µg/mL (≈ 10.7 µM); in experiment [1] it was 0.25 µg/mL (≈ 0.67 µM); with Moraxella catarrhalis, 8 µg/mL (≈ 21.4 µM); with Enterococcus faecium, 1 µg/mL (≈ 2.68 µM); against Streptococcus pneumoniae it was 0.5 µg/mL (≈ 1.34 µM). Moreover, the IC50 in the experiment filed under Rattus norvegicus was found to be 1.6 µM; in experiment [2], 98 µM.
`CC(=O)NC[C@H]1CN(c2ccc(/C=C(\Br)c3cccc(C=O)c3)c(F)c2)C(=O)O1`: the MIC with Staphylococcus aureus is 0.5 µg/mL (≈ 1.08 µM); in experiment [1], 0.25 µg/mL (≈ 0.542 µM); in the experiment with Moraxella catarrhalis, 1 µg/mL (≈ 2.17 µM); in the experiment on Enterococcus faecium, 0.5 µg/mL (≈ 1.08 µM); with Streptococcus pneumoniae, 1 µg/mL (≈ 2.17 µM). The IC50 was 33 µM in the experiment listed under Rattus norvegicus and > 300 µM in experiment [2].
In the case of `CC(=O)NC[C@H]1CN(c2ccc(/C=C(\F)c3cccc(C(C)=O)c3)c(F)c2)C(=O)O1`, the MIC with Staphylococcus aureus was 0.5 µg/mL (≈ 1.21 µM); in experiment [1], 1 µg/mL (≈ 2.41 µM); against Moraxella catarrhalis, > 128 µg/mL; against Enterococcus faecium, 2 µg/mL (≈ 4.83 µM); against Streptococcus pneumoniae, 1 µg/mL (≈ 2.41 µM). The IC50 in the experiment filed under Rattus norvegicus is 69 µM; in experiment [2], > 300 µM.
Take `CC(=O)NC[C@H]1CN(c2ccc(/C=C(\Br)c3cccnc3)c(F)c2)C(=O)O1`: the MIC against Staphylococcus aureus turned out to be 2 µg/mL (≈ 4.61 µM); in experiment [1] it was 1 µg/mL (≈ 2.3 µM); in the experiment on Moraxella catarrhalis, 8 µg/mL (≈ 18.4 µM); with Enterococcus faecium it was 2 µg/mL (≈ 4.61 µM); in the experiment on Streptococcus pneumoniae it was 1 µg/mL (≈ 2.3 µM). Besides, the IC50 in the experiment listed under Rattus norvegicus stood at 12 µM; in experiment [2] it was 121 µM.
Regarding `CC(=O)NC[C@H]1CN(c2ccc(N3CCOCC3)c(F)c2)C(=O)O1` [LINEZOLID], the figures for the half-maximal inhibitory concentration (IC50) (in the experiment filed under Rattus norvegicus; in experiment [3]) were 12 µM and 17 µM, respectively. For the same compound, the MIC in experiment [1] came to 1 µg/mL (≈ 2.96 µM); in the experiment on Moraxella catarrhalis, 4 µg/mL (≈ 11.9 µM); with Enterococcus faecium, 2 µg/mL (≈ 5.93 µM).

The record behind these values is ChEMBL document CHEMBL1134857, “The synthesis and biological evaluation of a novel series of antimicrobials of the oxazolidinone class” (Bioorg Med Chem Lett, 2002).
